In ChEMBL document CHEMBL4118027, “Preussilides A-F, Bicyclic Polyketides from the Endophytic Fungus Preussia similis with Antiproliferative Activity” (J Nat Prod, 2017):
Converted amounts (≈) assume the structure as drawn. The source made the active and inactive calls. The rule behind the calls is not given here.

Key:
U2OS [1] = test: Cytotoxicity against human U2OS cells assessed as reduction in cell viability after 5 days by MTT assay; format: functional, cell-based; conditions: 120 h
Summary of the method: (§1)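 MTT viability assay run over 5 days on a panel of eight lines (L929, KB3.1, A431, A549, SKOV-3, PC-3, MCF-7, U2OS). IC50 values were derived.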

L929 [2] = test: Induction of nuclear fragmentation in mouse L929 cells at cytotoxic IC50 by DAPI staining based microscopic method; format: functional, cell-based
[3] = test system: Chromobacterium violaceum; test: Antibacterial activity against Chromobacterium violaceum DSM 30191 by serial dilution method; format: functional, organism-based
A-431 = test: Cytotoxicity against human A431 cells assessed as reduction in cell viability after 5 days by MTT assay; format: functional, cell-based; conditions: A-431, 120 h; summary of the method: as §1
L929 [4] = test: Cytotoxicity against mouse L929 cells assessed as reduction in cell viability after 5 days by MTT assay; format: functional, cell-based; conditions: L929, 120 h; summary of the method: as §1
SK-OV-3 = test: Cytotoxicity against human SKOV3 cells assessed as reduction in cell viability after 5 days by MTT assay; format: functional, cell-based; conditions: SK-OV-3, 120 h; summary of the method: as §1
PC-3 = test: Cytotoxicity against human PC3 cells assessed as reduction in cell viability after 5 days by MTT assay; format: functional, cell-based; conditions: PC-3, 120 h; summary of the method: as §1
Micrococcus luteus = test: Antibacterial activity against Micrococcus luteus DSM 1790 by serial dilution method; format: functional, organism-based
[5] = test system: Schizosaccharomyces pombe; test: Antifungal activity against Schizosaccharomyces pombe DSM 70572 by serial dilution method; format: functional, organism-based
Candida albicans = test: Antifungal activity against Candida albicans DSM 1665 by serial dilution method; format: functional, organism-based
A549 = test: Cytotoxicity against human A549 cells assessed as reduction in cell viability after 5 days by MTT assay; format: functional, cell-based; conditions: A549, 120 h; summary of the method: as §1
Caenorhabditis elegans = test: Nematicidal activity against Caenorhabditis elegans up to 100 ug/ml; format: functional, organism-based
[6] = test system: Mycolicibacterium smegmatis; test: Antibacterial activity against Mycobacterium smegmatis ATCC 700084 by serial dilution method; format: functional, organism-based
Setaria italica = test: Phytotoxicity against Setaria italica assessed as inhibition of seedling germination at 100 ug/disk; format: functional, organism-based
Escherichia coli = test: Antibacterial activity against Escherichia coli DSM 498 by serial dilution method; format: functional, organism-based
Yamadazyma tenuis = test: Antifungal activity against Candida tenuis MUCL 29892 by serial dilution method; format: functional, organism-based
KB 3-1 = test: Cytotoxicity against human KB3-1 cells assessed as reduction in cell viability after 5 days by MTT assay; format: functional, cell-based; conditions: KB 3-1, 120 h; summary of the method: as §1
MCF7 = test: Cytotoxicity against human MCF7 cells assessed as reduction in cell viability after 5 days by MTT assay; format: functional, cell-based; conditions: MCF7, 120 h; summary of the method: as §1
Mucor hiemalis = test: Antifungal activity against Mucor hiemalis DSM 2656 by serial dilution method; format: functional, organism-based
Bacillus subtilis = test: Antibacterial activity against Bacillus subtilis DSM 10 by serial dilution method; format: functional, organism-based
Pseudomonas aeruginosa = test: Antibacterial activity against Pseudomonas aeruginosa PA14 by serial dilution method; format: functional, organism-based
Wickerhamomyces anomalus = test: Antifungal activity against Pichia anomala DSM 6766 by serial dilution method; format: functional, organism-based
Lepidium sativum = test: Phytotoxicity against Lepidium sativum assessed as inhibition of seedling germination at 100 ug/disk; format: functional, organism-based
Rhodotorula glutinis = test: Antifungal activity against Rhodotorula glutinis DSM 10134 by serial dilution method; format: functional, organism-based
Staphylococcus aureus = test: Antibacterial activity against Staphylococcus aureus DSM 346 by serial dilution method; format: functional, organism-based
Aspergillus fumigatus = test: Antifungal activity against Aspergillus fumigatus DSM 819 by serial dilution method; format: functional
U2OS [7] = test: Induction of morphological changes in human U2OS cells at 0.5 ug/ml after 24 hrs by DAPI staining based immunofluorescence microscopic method
U2OS [8] = test: Induction of morphological changes in human U2OS cells assessed as aberrantly sized cells with abnormal small nuclei formation at 0.5 ug/ml after 24 hrs by DAPI staining based immunofluorescence microscopic method; format: functional, cell-based
Summary of the method: (§2)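 U2OS in DMEM (4.5 g/L glucose, 10% FBS), 37 °C, 7% CO2, seeded 3 × 10^4/well on fibronectin-coated coverslips and adhered 16 h. Treated 24 h at 0.25, 0.5, 2.5, 5 or 10 μg/mL (diluted from 1 mg/mL DMSO stock), DMSO control. Fixed in 4% PFA/PBS 20 min; anti-α-tubulin (DM1A), phalloidin-Alexa 488 and DNA stain; immunofluorescence imaging.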

Sclerotinia sclerotiorum [9] = test: Antifungal activity against Sclerotinia sclerotiorum DSM 1946 at 100 ug/disk after 5 days by disk diffusion assay; format: functional; conditions: DSM 1946, 120 h, read-out: IZ
Summary of the method: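 Disk diffusion on YMG medium seeded with a mycelial suspension of the non-sporulating test fungus. Paper disks carried […] compound. Nystatin at 20 μg/disk was the positive control. Inhibition zone diameter (mm) was read after 5 days.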

U2OS [10] = test: Cell cycle arrest in human U2OS cells assessed as accumulation at sub-G1 phase at 5 to 10 ug/ml after 18 hrs by propidium iodide staining based flow cytometry; format: functional
Summary of the method: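 U2OS were seeded at 7 × 10^5/well in six-well plates and exposed to 5 or 10 μg/mL for 18 h after spreading, with untreated and DMSO mock controls. Cells were trypsinized, fixed in 2% PFA/PBS, then in ice-cold methanol 30 min. Staining: anti-tubulin/anti-lamin antibodies plus RNase A and propidium iodide. Flow cytometry assigned G1, S, G2-M and sub-G1 by DNA content.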

U2OS [11] = test: Induction of morphological changes in human U2OS cells assessed as multipolar and duplicated spindle formation at 0.5 ug/ml after 24 hrs by DAPI staining based immunofluorescence microscopic method; format: functional, cell-based; summary of the method: as §2
Mucor plumbeus = test: Antifungal activity against Mucor plumbeus MUCL 49355 by serial dilution method; format: functional
Sclerotinia sclerotiorum [12] = test: Antifungal activity against Sclerotinia sclerotiorum DSM 1946 at 20 ug/disk after 5 days by disk diffusion assay; format: functional, organism-based
Summary of the method: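 Disk diffusion on YMG medium seeded with a mycelial suspension of the non-sporulating fungus; paper disks loaded with test material; inhibition zone diameter in mm read after 5 days.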

U2OS [13] = test: Induction of apoptosis in human U2OS cells assessed as caspase-3/7 cleavage at 250 nM after 16 hrs by caspase-3/7 green reagent based flow cytometry (reference value: 8.04%); format: functional

Molecule: CC(=O)CC1=C(C)C=C2C[C@@H](C)C(=O)[C@@H](C)[C@@H]2[C@H]1/C=C(C)/C=C(C)\C=C\C(=O)O
- IC50 (U2OS [1]): > 2520 µM
- Activity (L929 [2]): Active
- Activity [3]: inactive
- IC50 (A-431): 17.9 µM
- IC50 (L929 [4]): 24.7 µM
- IC50 (SK-OV-3): 20.2 µM
- IC50 (PC-3): 45.4 µM
- Activity (Micrococcus luteus): inactive
- Activity [5]: inactive
- Activity (Candida albicans): inactive
- IC50 (A549): 47.9 µM
- Activity (Caenorhabditis elegans): inactive
- Activity [6]: inactive
- Activity (Setaria italica): inactive
- Activity (Escherichia coli): inactive
- Activity (Yamadazyma tenuis): inactive
- IC50 (KB 3-1): 17.4 µM
- IC50 (MCF7): 15.4 µM
- Activity (Mucor hiemalis): inactive
- Activity (Bacillus subtilis): inactive
- Activity (Pseudomonas aeruginosa): inactive
- Activity (Wickerhamomyces anomalus): inactive
- Activity (Lepidium sativum): inactive
- Activity (Rhodotorula glutinis): inactive
- Activity (Staphylococcus aureus): inactive

Molecule: C[C@@H]1C[C@@H]([C@H](O)CC2CC(=O)NC(=O)C2)C(=O)[C@@H](C)C1 [CYCLOHEXIMIDE]
- MIC (Aspergillus fumigatus): 33.3 µg/mL (≈ 118 µM)

Molecule: COC(=O)/C=C/C(C)=C/C(C)=C/[C@H]1C(C[C@H](C)O)=C(C)C=C2C[C@@H](C)C(=O)[C@@H](C)[C@@H]21
- IC50 (U2OS [1]): > 2430 µM
- Activity (L929 [2]): Active
- Activity [3]: inactive
- IC50 (A-431): 55.8 µM
- IC50 (L929 [4]): 80 µM
- IC50 (SK-OV-3): 29.1 µM
- IC50 (PC-3): 41.2 µM
- Activity (Micrococcus luteus): inactive
- Activity [5]: inactive
- Activity (Candida albicans): inactive
- IC50 (A549): 41.2 µM
- Activity (Caenorhabditis elegans): inactive
- Activity [6]: inactive
- Activity (Setaria italica): inactive
- Activity (Escherichia coli): inactive
- Activity (Yamadazyma tenuis): inactive
- IC50 (KB 3-1): 23 µM
- IC50 (MCF7): 55.8 µM
- Activity (Mucor hiemalis): inactive
- Activity (Bacillus subtilis): inactive
- Activity (Pseudomonas aeruginosa): inactive
- Activity (Wickerhamomyces anomalus): inactive
- Activity (Lepidium sativum): inactive
- Activity (Rhodotorula glutinis): inactive
- Activity (Staphylococcus aureus): inactive

Molecule: CC1=C(C[C@H](C)O)[C@H](/C=C(C)/C=C(C)/C=C/C(=O)O)[C@@H]2C(=C1)C[C@@H](C)C(=O)[C@H]2C
- IC50 (U2OS [1]): 7.03 µM
- Activity (L929 [2]): Active
- Activity (U2OS [7]): Active
- Activity [3]: inactive
- IC50 (A-431): 20.3 µM
- IC50 (L929 [4]): 6.5 µM
- IC50 (SK-OV-3): 22.6 µM
- IC50 (PC-3): 47.7 µM
- Activity (U2OS [8]): Active
- Activity (Micrococcus luteus): inactive
- Activity [5]: inactive
- Activity (Candida albicans): inactive
- IC50 (A549): 60.3 µM
- zone of inhibition at 100 µg/disc (Sclerotinia sclerotiorum [9]): 28 mm
- Activity (U2OS [10]): Active
- Activity (Caenorhabditis elegans): inactive
- Activity [6]: inactive
- Activity (U2OS [11]): Active
- Activity (Setaria italica): inactive
- MIC (Mucor plumbeus): 150 µg/mL (≈ 376 µM)
- Activity (Escherichia coli): inactive
- Activity (Yamadazyma tenuis): inactive
- IC50 (KB 3-1): 6 µM
- IC50 (MCF7): 24.3 µM
- Activity (Mucor hiemalis): inactive
- Activity (Bacillus subtilis): inactive
- Activity (Pseudomonas aeruginosa): inactive
- Activity (Wickerhamomyces anomalus): inactive
- MIC (Aspergillus fumigatus): 35.5 µg/mL (≈ 89.1 µM)
- Activity (Lepidium sativum): inactive
- Activity (Rhodotorula glutinis): inactive
- Activity (Staphylococcus aureus): inactive

Molecule: NYSTATIN
- inhibition zone (IZ) (Sclerotinia sclerotiorum [12]): 32 mm

Molecule: C/C(=C\c1csc(C)n1)[C@@H]1C[C@@H]2O[C@]2(C)CCC[C@H](C)[C@H](O)[C@@H](C)C(=O)C(C)(C)[C@@H](O)CC(=O)O1 [PATUPILONE]
- IC50 (U2OS [1]): 0.000104 µM
- IC50 (A-431): 7.3e-05 µM
- IC50 (L929 [4]): 0.0017 µM
- IC50 (SK-OV-3): 2.36e-05 µM
- IC50 (PC-3): 0.00025 µM
- IC50 (A549): 0.00015 µM
- IC50 (KB 3-1): 6.1e-05 µM
- IC50 (MCF7): 0.00015 µM

Molecule: CC(=O)CC1=C(C)C=C2C[C@@H](C)[C@@H](O)[C@@H](C)[C@@H]2[C@H]1/C=C(C)/C=C(C)/C=C/C(=O)O
- IC50 (U2OS [1]): > 2510 µM
- Activity (L929 [2]): Active
- Activity [3]: inactive
- IC50 (A-431): 35.1 µM
- IC50 (L929 [4]): 17.3 µM
- IC50 (SK-OV-3): 32.4 µM
- IC50 (PC-3): 60.2 µM
- Activity (Micrococcus luteus): inactive
- Activity [5]: inactive
- Activity (Candida albicans): inactive
- IC50 (A549): 70.3 µM
- Activity (Caenorhabditis elegans): inactive
- Activity [6]: inactive
- Activity (Setaria italica): inactive
- Activity (Escherichia coli): inactive
- Activity (Yamadazyma tenuis): inactive
- IC50 (KB 3-1): 11.3 µM
- IC50 (MCF7): 22.1 µM
- Activity (Mucor hiemalis): inactive
- Activity (Bacillus subtilis): inactive
- Activity (Pseudomonas aeruginosa): inactive
- Activity (Wickerhamomyces anomalus): inactive
- Activity (Lepidium sativum): inactive
- Activity (Rhodotorula glutinis): inactive
- Activity (Staphylococcus aureus): inactive

Molecule: CN[C@@H]1C[C@H]2O[C@@](C)([C@@H]1OC)n1c3ccccc3c3c4c(c5c6ccccc6n2c5c31)C(=O)NC4 [STAUROSPORINE]
- Activity (U2OS [13]): 22.6%

Molecule: COC(=O)/C=C/C(C)=C/C(C)=C/[C@H]1C(CC(C)=O)=C(C)C=C2C[C@@H](C)C(=O)[C@@H](C)[C@@H]21
- IC50 (U2OS [1]): 22.2 µM
- Activity (L929 [2]): Active
- Activity [3]: inactive
- IC50 (A-431): > 2440 µM
- IC50 (L929 [4]): 53.6 µM
- IC50 (SK-OV-3): > 2440 µM
- IC50 (PC-3): > 2440 µM
- Activity (Micrococcus luteus): inactive
- Activity [5]: inactive
- Activity (Candida albicans): inactive
- IC50 (A549): > 2440 µM
- Activity (Caenorhabditis elegans): inactive
- Activity [6]: inactive
- Activity (Setaria italica): inactive
- Activity (Escherichia coli): inactive
- Activity (Yamadazyma tenuis): inactive
- IC50 (KB 3-1): 51.2 µM
- IC50 (MCF7): > 2440 µM
- Activity (Mucor hiemalis): inactive
- Activity (Bacillus subtilis): inactive
- Activity (Pseudomonas aeruginosa): inactive
- Activity (Wickerhamomyces anomalus): inactive
- Activity (Lepidium sativum): inactive
- Activity (Rhodotorula glutinis): inactive
- Activity (Staphylococcus aureus): inactive
